High-throughput results deposited in PubChem by several laboratories.
Compounds with a hit are over-represented: about 2.3% of the library has one in this group of screens.
Calb FLC: C. albicans growth modulation with fluconazole; 0.57% of 300,000 active; AID 1979; growth inhibition, % (concentration not given with the values); C. albicans CaCi-2 (fluconazole-resistant clinical isolate) + fluconazole, Alamar Blue growth, 48 h;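 active means growth inhibition above about 58% in most replicates, limit read from the data, passing the limit was not always enough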;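 further: all wells also contain fluconazole at 8 µg/ml as a sub-toxic cotreatment; 0% = median of DMSO wells and 100% = median of geldanamycin control wells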
ASAP1 inh: blocks human ASAP1-stimulated Arf1 GTP hydrolysis; Q9ULH1; GDP FP detection; inhibition, % at 16.5 µM; 0.19% of 360,000 active; in the data active means inhibition above about 25%;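 further: 0% = vehicle with enzyme and substrate and 100% = no enzyme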
HGIII-sPLA2 inh: Blocks human group III sPLA2 activity; inhibition, % at 12.2 µM; 0.56% of 370,000 active; AID 743126; QFRET BODIPY PC-A2 liposome hydrolysis, fluorescence; Q9NZ20;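 active means inhibition above mean plus 3 SD of compounds lying within the high and low control bounds, cut at about 19% in these data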;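 further: 0% = median of test compound wells and 100% = no enzyme DMSO wells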
Target sequence (Q9NZ20 whole entry, looked up): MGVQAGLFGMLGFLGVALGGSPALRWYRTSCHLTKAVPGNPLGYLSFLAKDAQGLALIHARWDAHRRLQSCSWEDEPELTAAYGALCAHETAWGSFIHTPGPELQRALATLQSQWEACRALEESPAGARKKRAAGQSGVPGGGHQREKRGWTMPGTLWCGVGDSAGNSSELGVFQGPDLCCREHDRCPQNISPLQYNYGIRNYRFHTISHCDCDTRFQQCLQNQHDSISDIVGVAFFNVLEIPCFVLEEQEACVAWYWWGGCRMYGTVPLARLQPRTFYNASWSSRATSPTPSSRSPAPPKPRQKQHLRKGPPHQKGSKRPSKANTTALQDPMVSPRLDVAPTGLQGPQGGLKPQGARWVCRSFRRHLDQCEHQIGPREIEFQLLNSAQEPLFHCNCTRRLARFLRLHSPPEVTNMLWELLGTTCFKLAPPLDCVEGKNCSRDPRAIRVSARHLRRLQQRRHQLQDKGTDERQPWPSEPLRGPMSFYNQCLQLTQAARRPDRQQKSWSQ
SKKanGAS inh: inhibitors of SKKanGAS S. pyogenes growth in kanamycin (SK-promoter or general growth effect). BacTiter-Glo, 6 h. inhibition, % at 7.5 µM. 1.3% of 300,000 active;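 active means mean replicate score, as percent of positive control median, at least 50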;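 further: strain carries kanamycin resistance gene driven by streptokinase promoter and grows in 40 µg/ml kanamycin; loss of luminescence reflects streptokinase promoter inhibition or plain growth inhibition; 0% = median of DMSO wells and 100% = positive control at its reference dose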
ARFGAP1 inhibitor: inhibits rat ARF GTPase activating protein 1; Q62848; Arfgap1-stimulated ARF1 GTP hydrolysis, GDP FP detection; inhibition, % at 16.5 µM; 0.26% of 360,000 active;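 active means inhibition above a per-plate limit, mean inhibition of low control wells plus 3 SD, cut at about 25% in these data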;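 further: 0% = DMSO wells with enzyme and 100% = wells lacking Arfgap1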
Target sequence (Q62848 1-136 limits assumed): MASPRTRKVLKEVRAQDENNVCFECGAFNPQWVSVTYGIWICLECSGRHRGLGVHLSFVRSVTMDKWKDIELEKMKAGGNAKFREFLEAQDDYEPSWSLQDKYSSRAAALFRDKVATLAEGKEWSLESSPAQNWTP
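Repeats: one replicate per compound; assay system: rat Arfgap1 catalytic domain, aa 1-136; times: enzyme reaction 120 min at 25 °C after 20 min preincubation; detection: FP of antibody-bound GDP Alexa 633 tracer, ex 620/em 688 nm; benchmarks: high control wells lacking Arfgap1, low control full reaction with DMSO; reagent: human ARF1(Δ1-17)-GTP substrate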
* marks the source's active call; other numbers are inactive results; ? = inconclusive; . = no result shown.

SMILES	Calb FLC	ASAP1 inh	HGIII-sPLA2 inh	SKKanGAS inh	ARFGAP1 inhibitor
CCc1nc2ccc(C(=O)N(CC)CCN(C)C)cn2c1N(C)C(=O)C1CCCCC1	.	3.5	9.2	.	0.8
O=S(=O)(O)c1cccc2c(N=Nc3ccc(O)c4ncccc34)cccc12	84.0*	.	.	9.0	.
CCC(C)(C)c1ccc(OCCCC[n+]2ccc(C)cc2)c(C(C)(C)CC)c1	94.4*	-6.9	0.7	18.5	-2.0
O=[N+]([O-])c1ccc(NC(=S)NCCc2ccccc2)cc1	-28.1	18.1	-14.6	4.9	-2.8
CN1CCN(NC(=O)Nc2cc(Cl)cc(Cl)c2)CC1	9.9	-1.5	3.0	88.3*	2.4
CN1/C(=C/C2CC(=O)N(c3cccc4ccccc34)C2=O)C(C)(C)c2ccccc21 (centres undefined)	12.5	-3.4	-14.8	6.3	-7.4
O=C(/C=C/c1cccs1)NC(=S)Nc1ccc(S(=O)(=O)Nc2ccccc2C(F)(F)F)cc1	14.4	12.6	-59.9	59.3*	10.1
O=Nc1ccc(O)c2ncccc12	-11.5	-13.4	3.1	3.6	-13.5
Clc1cc(Cl)cc(CN2CCN(c3ncc(Cc4ccccc4)cn3)CC2)c1	.	-0.7	12.6	.	11.2
C(=N\Nc1nc(N2CCCCCC2)nc(N2CCCCCC2)n1)/c1ccccc1	-18.4	-4.1	2.5	69.3*	7.1
C[C@@H]1CN([C@@H](C)CO)C(=O)CCCn2cc(nn2)CO[C@H]1CN(C)C(=O)C1CC1	.	9.1	9.3	.	0.1
Cn1c(Cc2ccccc2)nc(=O)c2ccccc21	.	1.3	8.1	.	7.5
CCc1ccc(/C=C2\SC(=S)N(CCCC(=O)Nc3ccccc3C(=O)O)C2=O)cc1	69.8	5.0	-2.2	65.6*	-9.7
N#CCc1ccc(NC(=O)c2ccc(CN3CCc4ccccc4C3)cc2)cc1	2.0	8.5	-9.3	2.8	6.8
Cc1[nH]n(-c2ccccc2)c(=O)c1N=Nc1ccccc1C(=O)O	42.4	-4.8	-9.9	20.9	1.0
Cc1c(CCC(=O)O)c(=O)oc2cc3occ(-c4ccc(Br)cc4)c3cc12	44.8	1.6	-19.8	76.6*	-12.7
COc1cccc(/C=N/n2c(N)nc3ccccc32)c1OC	-4.9	-5.5	-0.7	53.3*	21.8
COc1ccc(CN(C)S(=O)(=O)c2nnc(NC(=O)c3ccccc3Br)s2)cc1	-0.2	4.4	-27.0	59.0*	4.8
Clc1ccc(OCCn2ccnc2)c2ccccc12	100.6*	-5.7	-19.4	-5.0	17.5
CC1=Nc2ccccc2/C1=C\c1nc(-c2ccc(F)cc2)oc1O	-25.2	20.1	0.5	81.3*	-2.0
Cc1ccc2c(c1)=N/C(=N\c1[nH]c(O)c3ccccc13)N=2	.	4.7	8.7	.	7.2
COc1ccc(NC(=O)c2ccc([N+](=O)[O-])o2)cc1	102.9*	-8.7	-0.4	1.8	4.7
COc1ccc(NC(=O)Nc2ccccc2C(=O)N2CCCC2)cc1OC	.	.	16.1	.	.
Nc1[nH]n2c(=O)cc(-c3ccccc3)nc2c1N=Nc1ccc2c(c1)OCO2	-4.9	.	.	55.6*	.
CC(C)Cn1c2c(c(O)c(C(=O)Nc3ncccc3O)c1=O)CCCC2	-5.0	1.4	-16.8	89.5*	-5.5
SMILES	Calb FLC	ASAP1 inh	HGIII-sPLA2 inh	SKKanGAS inh	ARFGAP1 inhibitor
FC(F)(F)c1cccc(Nc2nc(N3CCCC3)nc(N3CCCC3)n2)c1	-17.8	5.8	-2.6	75.5*	-2.7
CCCOc1cccc(C(=O)Nc2cccnc2)c1	110.2*	13.3	-0.6	3.5	3.2
Cc1ccc(/C=C2\SC(=S)N(C3CCS(=O)(=O)C3)C2=O)o1 (centres undefined)	?	-4.4	-5.6	8.1	8.9
C/C(=N\Nc1ccc(F)cc1F)c1ccc(N2CCOCC2)cc1	103.7*	-0.9	11.1	-6.9	12.9
COc1cc(OC)cc(N(C(=O)C2COc3ccccc3O2)C(C(=O)NC2CCCCC2)c2ccc(O)cc2)c1 (centres undefined)	90.5*	13.9	-29.6	2.9	-0.2
CCc1ccc(C2C(C#N)=C(N)C(C#N)(C#N)C3=CCC(C(C)(C)C)CC32)cc1 (centres undefined)	12.4	.	.	84.5*	.
O=C(C(=O)N1CCN(C(=O)C2CCCC2)CC1)c1cccc(C(F)(F)F)c1	.	11.8	1.0	.	-1.1
O=C(Nc1ccc(Oc2ccccc2)cc1)c1csc([C@@H]2C[C@H](O)[C@@H](CO)O2)n1	.	14.5	-4.5	.	3.0
O=C(COc1ccc(Cl)cc1Cl)Nc1ccc(-c2ccc(N3CCOCC3)nn2)cc1	10.5	15.6	-14.0	50.6*	22.5
Cc1c(C(=O)Nc2nc3ccccc3[nH]2)oc2ccc(Br)cc12	-10.6	10.7	9.9	78.6*	6.5
COc1ccc(C)cc1NC(=S)NNC(=O)c1ccccc1Cl	.	5.8	11.7	.	-6.5
C[C@H]1CN(c2ccc(N3CCNC[C@@H]3C)cc2C#N)CCN1Cc1ccccc1	.	-6.2	-0.8	.	7.0
COc1cc(N=c2c([N+](=O)[O-])nn(-c3ccc4c(c3)OCCO4)n2O)cc(OC)c1	-3.5	-4.5	-7.3	73.3*	-0.1
Cn1c(SCC(=O)NC2(C#N)CCCCC2)nnc1-c1cccnc1	-5.6	6.0	4.3	54.0*	-4.3
Cc1cc(C)c2cccc(N)c2n1	6.2	-10.9	5.8	-9.8	-12.0
CCCOC(=O)/C(=C\c1ccc([N+](=O)[O-])o1)NC(=O)c1ccccc1	89.4*	3.4	2.1	1.2	2.6
COc1ccccc1C(=O)NC(=S)/C=C1/N(C)c2ccccc2C1(C)C	1.7	17.4	20.1*	9.1	-0.7
Cc1cccc(OCC(=O)NCC(=O)N/N=C/c2cc(Br)cc(Br)c2O)c1	-39.0	0.1	6.3	61.1*	-1.3
CCn1c(SCC(=O)NN=Cc2cccc(OCc3ccccc3)c2)nnc1-c1ccc(OC)c(OC)c1	.	.	-10.0	.	.
COc1cc(OC)c(C(=O)NNC(=S)NC2CCCCC2)cc1OC	-11.8	13.0	0.4	0.0	-3.1
CN1OC[C@@H]2CN(C(=O)C3CCCCC3)[C@H](c3ccc(N4CCCCC4)cc3)C[C@@H]21	.	-4.3	0.0	.	-12.4
Cc1ccc(N/N=C(\C#N)C(N)=S)c(C)c1	-3.1	-7.6	8.4	59.9*	-13.1
O=C(CSc1nnc(COc2ccccc2)n1-c1ccccc1)Nc1ccc2c(c1)OCO2	.	.	-12.2	.	.
COc1ccc(-c2csc(NC(=O)c3ccc(S(=O)(=O)N4CCc5ccccc5C4)cc3)n2)cc1	-12.9	2.5	-4.7	5.4	-0.3
CC1=NN(C(N)=S)C(=O)C1N=Nc1c(Cl)cc([N+](=O)[O-])cc1Cl (centres undefined)	5.0	-9.4	1.9	50.2*	-17.4
COc1cc2c(cc1NC(=O)CSc1nnc(-c3cccnc3)n1-c1ccc(Br)cc1)oc1ccccc12	.	.	1.0	.	.
COC(=O)c1cc(-c2cccc(C(F)(F)F)c2)c(=O)n2c1CCC2	.	.	10.9	.	.
CCCC1CCC2(CC1)CCC2OC(=S)Nc1ccccc1Cl (centres undefined)	.	.	-2.2	.	.
Clc1ccc(-n2c(SCc3cccc4ccccc34)nnc2-c2ccccn2)cc1	.	.	-6.5	.	.
